The values that follow come from ChEMBL document CHEMBL1148835, “Weak base dispiro-1,2,4-trioxolanes: potent antimalarial ozonides” (Bioorg Med Chem Lett, 2007).

The structures appear in SMILES notation. In brackets after ≈: the same amount, converted by molar mass.

Data set [1] concerns Plasmodium berghei. The data set can be described thus: Antimalarial activity as reduced parasitaemia against Plasmodium berghei infected MORO mice (Mus musculus) at 10 mg/kg peroral dose. Format: functional. The arrangement: scale not given: the % may be the effect or the level left. Particulars: route oral. An outline of the steps:
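Groups of three P. berghei-infected MORO mice were given a single oral 10 mg/kg dose on day 1 post-infection. Read-out was percent reduction in parasitemia on day 3 post-infection.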

In data set [2] the test system is Plasmodium falciparum. Put plainly: Antimalarial activity against chloroquine-sensitive Plasmodium falciparum NF54. In kind it is functional, organism-based. A digest of the protocol: (§1)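 In vitro growth assay using asexual P. falciparum cultures, K1 for line 1 and NF54 for line 2. Each value is the mean of 2–3 determinations. Individual measurements differed by less than 50%.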

Data set [3] relates to Plasmodium falciparum. The data set can be described thus: Antimalarial activity against chloroquine-resistant Plasmodium falciparum K1. In kind it is functional, organism-based. An outline of the steps: as §1
The nature of data set [4]: Biodistribution in Sprague-Dawley rat at 4 mg/kg, iv and 10 mg/kg, po. Conditions: in vivo. In kind it is ADME, organism-based. An outline of the steps:
(§2)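 Rats were dosed 4 mg/kg IV via a jugular cannula fitted the day before, in 40% v/v propylene glycol, 10% v/v ethanol and water. Separately, 10 mg/kg was given by oral gavage as a suspension in 0.5% w/v aqueous HPMC. Serial blood was drawn via a carotid cannula and the plasma stored at -80 °C. Plasma was quantified by LC/MS against a calibration curve prepared in plasma. Values are the average of 2–3 determinations.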

Data set [5] is described as follows: Half life in Sprague-Dawley rat at 4 mg/kg, iv and 10 mg/kg, po. In kind it is ADME, organism-based. Particulars: in vivo. An outline of the steps: as §2
Data set [6] in a line: Plasma clearance in Sprague-Dawley rat at 4 mg/kg, iv and 10 mg/kg, po. Format: ADME, organism-based. An outline of the steps: as §2
Data set [7] can be described thus: Bioavailability in Sprague-Dawley rat at 10 mg/kg, po. Format: ADME, organism-based. Conditions: in vivo. A digest of the protocol:
as §2

Data set [8] can be described thus: Biodistribution in Sprague-Dawley rat at 10 mg/kg, iv and 50 mg/kg, po. Conditions: in vivo. Format: ADME, organism-based. A digest of the protocol:
(§3)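 Rats were dosed 10 mg/kg IV via a jugular cannula in 10% v/v propylene glycol, 10% v/v ethanol and water. Separately, 50 mg/kg was given by oral gavage as a suspension in 0.5% w/v aqueous HPMC. Serial blood was drawn via a carotid cannula and the plasma stored at -80 °C. LC/MS quantification used a calibration curve prepared in plasma. Values are the average of 2–3 determinations.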

For data set [9], the species on record is Rattus norvegicus. Put plainly: Neurotoxicity in rat. Format: toxicity, organism-based. Particulars: in vivo. An outline of the steps:
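Five-day toxicity study in male rats with daily oral administration, including observation for signs of neurotoxicity.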

The nature of data set [10]: Half life in Sprague-Dawley rat at 10 mg/kg, iv and 50 mg/kg, po. In kind it is ADME, organism-based. Particulars: in vivo. An outline of the steps:
as §3

Data set [11] is described as follows: Plasma clearance in Sprague-Dawley rat at 10 mg/kg, iv and 50 mg/kg, po. In kind it is ADME, organism-based. A digest of the protocol:
as §3

The target of data set [12] is Voltage-gated inwardly rectifying potassium channel KCNH2 (Homo sapiens, UniProt Q12809). The data set can be described thus: Inhibition of hERG by patch clamp assay. Format: toxicity. In general terms: Block of hERG is tested as a sign of cardiac risk.
Chain of Voltage-gated inwardly rectifying potassium channel KCNH2 (Q12809 whole entry): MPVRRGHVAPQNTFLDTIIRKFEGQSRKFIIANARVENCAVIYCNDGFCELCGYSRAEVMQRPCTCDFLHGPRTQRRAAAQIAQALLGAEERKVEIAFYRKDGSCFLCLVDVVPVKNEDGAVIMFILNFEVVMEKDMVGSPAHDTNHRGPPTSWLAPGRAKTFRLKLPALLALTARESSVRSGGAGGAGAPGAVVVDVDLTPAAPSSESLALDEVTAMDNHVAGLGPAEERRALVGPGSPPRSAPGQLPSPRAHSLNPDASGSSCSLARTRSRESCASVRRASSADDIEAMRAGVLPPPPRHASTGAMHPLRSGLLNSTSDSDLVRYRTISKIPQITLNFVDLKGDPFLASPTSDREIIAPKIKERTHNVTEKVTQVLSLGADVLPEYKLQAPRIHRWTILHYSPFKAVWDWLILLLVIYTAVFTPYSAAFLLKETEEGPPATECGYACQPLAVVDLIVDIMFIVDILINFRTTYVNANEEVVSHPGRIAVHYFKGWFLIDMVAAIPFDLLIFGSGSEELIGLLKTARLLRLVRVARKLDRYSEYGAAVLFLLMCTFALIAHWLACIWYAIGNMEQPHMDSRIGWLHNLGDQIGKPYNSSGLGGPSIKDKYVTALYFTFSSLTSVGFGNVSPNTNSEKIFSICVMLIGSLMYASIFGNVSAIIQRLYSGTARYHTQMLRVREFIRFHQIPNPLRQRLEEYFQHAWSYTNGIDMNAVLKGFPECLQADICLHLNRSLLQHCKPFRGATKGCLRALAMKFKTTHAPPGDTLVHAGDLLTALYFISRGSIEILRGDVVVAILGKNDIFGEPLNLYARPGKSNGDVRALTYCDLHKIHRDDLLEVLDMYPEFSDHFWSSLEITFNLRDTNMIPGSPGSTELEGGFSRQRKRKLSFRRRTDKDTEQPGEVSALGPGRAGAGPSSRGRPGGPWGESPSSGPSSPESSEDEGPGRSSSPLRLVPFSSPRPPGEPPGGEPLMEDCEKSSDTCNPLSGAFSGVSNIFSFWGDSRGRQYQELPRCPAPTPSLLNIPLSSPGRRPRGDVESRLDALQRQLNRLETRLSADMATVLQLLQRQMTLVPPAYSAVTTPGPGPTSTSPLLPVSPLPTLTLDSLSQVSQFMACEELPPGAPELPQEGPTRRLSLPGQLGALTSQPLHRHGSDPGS
Data set [13] is described as follows: Plasma clearance in Sprague-Dawley rat at 25 mg/kg, iv and 50 mg/kg, po. In kind it is ADME, organism-based. A digest of the protocol: (§4)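 Rats were dosed 25 mg/kg IV via a jugular cannula in aqueous citrate buffer, pH 3. Separately, 50 mg/kg was given by oral gavage as a suspension in 0.5% w/v aqueous HPMC. Carotid-cannula serial blood samples were centrifuged immediately and the plasma stored at -80 °C. Plasma was assayed by LC/MS against a calibration curve prepared in plasma. Values are the average of 2–3 determinations.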

A short description of data set [14]: Half life in Sprague-Dawley rat at 25 mg/kg, iv and 50 mg/kg, po. Format: ADME, organism-based. Conditions: in vivo. A digest of the protocol:
as §4

Data set [15] can be described thus: Biodistribution in Sprague-Dawley rat at 25 mg/kg, iv and 50 mg/kg, po. Format: ADME, organism-based. Conditions: in vivo. A digest of the protocol: as §4
Data set [16] is described as follows: Bioavailability in Sprague-Dawley rat at 25 mg/kg, po. In kind it is ADME, organism-based. Particulars: in vivo.

In data set [1], `Cc1ccc(S(=O)(=O)O)cc1.N[C@H]1CC[C@]2(CC1)OO[C@]1(O2)C2CC3CC(C2)CC1C3` had an Activity of 98%. Moreover, in data set [2], inhibition was half-maximal at 0.31 ng/mL (IC50).

Turning to `C1C2CC3CC1CC(C2)C31OO[C@]2(CC[C@@H](CNC3CC3)CC2)O1.CS(=O)(=O)O` (stereo partly drawn), the IC50 (in general, the concentration at which inhibition is half-maximal) in data set [3] was 0.56 ng/mL; in data set [2] it was 0.45 ng/mL.

In turn, `CCOC(=O)NC[C@H]1CC[C@]2(CC1)OO[C@]1(O2)C2CC3CC(C2)CC1C3` had an IC50 in data set [2] of 0.56 ng/mL (≈ 1.53 nM).

Regarding `NS(=O)(=O)c1ccc(NC[C@H]2CC[C@]3(CC2)OO[C@]2(O3)C3CC4CC(C3)CC2C4)cc1`, in data set [1], the Activity is 99.95%.

Molecule `C1C2CC3CC1CC(C2)[C@]31OO[C@@]2(CC[C@H](Cc3nnn[nH]3)CC2)O1` yielded an Activity in data set [1] of 40%. Moreover, the figures for the IC50 in data set [3] and in data set [2] were 46 ng/mL (≈ 133 nM) and 55 ng/mL (≈ 159 nM), respectively.

`CC(C)(C)C1CCC2(CC1)OOC1(CCC(CN)CC1)O2.CS(=O)(=O)O` (stereo not drawn) had an Activity in [1] of 0%. In addition, the IC50 in [3] and in [2] was more than 100 ng/mL in each case.

For the molecule `O=C1CN(C[C@H]2CC[C@]3(CC2)OO[C@]2(O3)C3CC4CC(C3)CC2C4)CCN1`, the IC50 in [3] was found to be 1.3 ng/mL (≈ 3.45 nM); in [2], 1.8 ng/mL (≈ 4.78 nM).

As to `NC(=O)c1ccc(N[C@H]2CC[C@]3(CC2)OO[C@]2(O3)C3CC4CC(C3)CC2C4)cc1`, the Activity in data set [1] was 99.98%. The half-maximal inhibitory concentration (IC50) worked out at 1.1 ng/mL (≈ 2.76 nM) in data set [3] and 1 ng/mL (≈ 2.51 nM) in data set [2].

Turning to `NC(=O)CN(CC(N)=O)C[C@H]1CC[C@]2(CC1)OO[C@]1(O2)C2CC3CC(C2)CC1C3`, the Activity in data set [1] is given as 86%. In addition, the IC50 is 1.7 ng/mL (≈ 4.17 nM) in data set [3] and 2 ng/mL (≈ 4.91 nM) in data set [2].

For `CS(=O)(=O)O.c1ncn(C[C@H]2CC[C@]3(CC2)OOC2(O3)C3CC4CC(C3)CC2C4)n1` (stereo partly drawn), the IC50 in data set [3] is 0.9 ng/mL; in data set [2], 1.7 ng/mL.

For the molecule `CS(=O)(=O)O.c1csc(NC[C@H]2CC[C@]3(CC2)OOC2(O3)C3CC4CC(C3)CC2C4)n1` (stereo partly drawn), the IC50 in data set [3] was determined as 2.3 ng/mL; in [2], 2.2 ng/mL.

The molecule `OC[C@H]1CC[C@]2(CC1)OO[C@]1(O2)C2CC3CC(C2)CC1C3` registered a Vd in data set [4] of 5.3 L/kg. Further, the half-life (commonly the time in which the quantity being followed falls by half) in [5] amounted to 27 min. In addition, the clearance in data set [6] came out at 136 mL/min/kg.

On to `NC(=O)c1cncn1C[C@H]1CC[C@]2(CC1)OO[C@]1(O2)C2CC3CC(C2)CC1C3`, for which the Activity in data set [1] is reported as 99.77%.

Consider `Cl.c1cn(C[C@H]2CC[C@]3(CC2)OO[C@]2(O3)C3CC4CC(C3)CC2C4)cn1`, for which, in data set [7], the bioavailability (as a rule, dose-corrected exposure relative to a reference, in per cent) stood at 36%. Besides, the IC50 in data set [3] worked out at 1.3 ng/mL; in data set [2], 1.1 ng/mL. This molecule also showed a Vd in data set [8] of 4.1 L/kg. In data set [9], the Activity entry is “Non-toxic”. In addition, the half-life in [10] is 47 min. Further, the clearance in [11] was 60.1 mL/min/kg.

On to `c1cn(CC[C@H]2CC[C@]3(CC2)OO[C@]2(O3)C3CC4CC(C3)CC2C4)cn1`, for which the IC50 in data set [3] turned out to be 0.44 ng/mL (≈ 1.23 nM); in data set [2], 0.4 ng/mL (≈ 1.12 nM).

`CS(=O)(=O)O.NOC[C@H]1CC[C@]2(CC1)OOC1(O2)C2CC3CC(C2)CC1C3` (stereo partly drawn) displayed an Activity in data set [1] of 47%. In addition, the IC50 in data set [3] is 28 ng/mL; in [2], 20 ng/mL.

On to `NS(=O)(=O)c1ccc(N[C@H]2CC[C@]3(CC2)OO[C@]2(O3)C3CC4CC(C3)CC2C4)cc1`, for which the Activity in data set [1] is 99.98%. For the same molecule, the IC50 in data set [3] was 2.7 ng/mL (≈ 6.21 nM); in data set [2], 3 ng/mL (≈ 6.9 nM).

For the molecule `CS(=O)(=O)O.O=C(O)CNC[C@H]1CC[C@]2(CC1)OOC1(O2)C2CC3CC(C2)CC1C3` (stereo partly drawn), the figures for the IC50 in data set [3] and in data set [2] were 11 ng/mL and 17 ng/mL, respectively.

With `CN(C)C[C@H]1CC[C@]2(CC1)OOC1(O2)C2CC3CC(C2)CC1C3.CS(=O)(=O)O` (stereo partly drawn), the IC50 in [3] stood at 0.35 ng/mL; in data set [2] it was 0.75 ng/mL.

Consider `CS(=O)(=O)O.NC[C@H]1CC[C@]2(CC1)OOC1(O2)C2CC3CC(C2)CC1C3` (stereo partly drawn), for which the results for the IC50 in data set [12] and in data set [3] were 1800 nM and 0.39 ng/mL, respectively. For the same molecule, the clearance in data set [13] turned out to be 177 mL/min/kg. In addition, the half-life in data set [14] is 150 min. Further, in data set [9], the Activity entry was “Non-toxic”. The same molecule registered a Vd in data set [15] of 39 L/kg. The bioavailability in data set [16] is 31%.

Molecule `O=CN1CCN(C[C@H]2CC[C@]3(CC2)OO[C@]2(O3)C3CC4CC(C3)CC2C4)CC1` returned an Activity in data set [1] of 99.01%.

As for `c1cnn(C[C@H]2CC[C@]3(CC2)OO[C@]2(O3)C3CC4CC(C3)CC2C4)c1`, the Activity in [1] was determined as 78%. The IC50 in data set [3] amounted to 1 ng/mL (≈ 2.9 nM); in data set [2], 1.2 ng/mL (≈ 3.48 nM).

Molecule `CS(=O)(=O)O.NC(=O)CCNC[C@H]1CC[C@]2(CC1)OOC1(O2)C2CC3CC(C2)CC1C3` (stereo partly drawn) yielded an Activity in data set [1] of 99.92%. Also, the IC50 is 0.41 ng/mL in [3] and 0.91 ng/mL in [2].

On to `NC(=O)CNC[C@H]1CC[C@]2(CC1)OO[C@]1(O2)C2CC3CC(C2)CC1C3`, for which the IC50 came to 2700 nM in data set [12], 0.3 ng/mL (≈ 0.856 nM) in data set [3] and 0.59 ng/mL (≈ 1.68 nM) in data set [2]. In data set [13], the clearance came to 102 mL/min/kg. This molecule had a half-life in data set [14] of 94 min. In addition, the Activity result in data set [9] is “Non-toxic”. For the same molecule, the Vd in data set [15] was determined as 13 L/kg. Also, the bioavailability in data set [16] turned out to be 58%.

On to `c1c[nH]c(C[C@H]2CC[C@]3(CC2)OO[C@]2(O3)C3CC4CC(C3)CC2C4)n1`, for which, in data set [1], the Activity was 71%.

In the case of `CC(C)(N)CNC[C@H]1CC[C@]2(CC1)OOC1(O2)C2CC3CC(C2)CC1C3.CS(=O)(=O)O.CS(=O)(=O)O` (stereo partly drawn), the figures for the IC50 in data set [3] and in data set [2] were 0.49 ng/mL and 0.83 ng/mL, respectively.

In turn, `OCC[C@H]1CC[C@]2(CC1)OO[C@]1(O2)C2CC3CC(C2)CC1C3` returned an Activity in data set [1] of 89%. For the same molecule, the IC50 came out at 0.3 ng/mL (≈ 0.973 nM) in [3] and 0.75 ng/mL (≈ 2.43 nM) in data set [2].

With `Cl.NCC[C@H]1CC[C@]2(CC1)OO[C@]1(O2)C2CC3CC(C2)CC1C3`, the figures for the IC50 in data set [3] and in [2] were 0.15 ng/mL and 0.48 ng/mL, respectively.

For the molecule `NC(=O)c1cn(C[C@H]2CC[C@]3(CC2)OO[C@]2(O3)C3CC4CC(C3)CC2C4)cn1`, the Activity in data set [1] is recorded as 99.76%.
